# Tests used:
# physchem = conditions: buffer, pH 7.4
# [1] = Plasma clearance in Sprague-Dawley rat at 5 mg/kg, iv; type: ADME, organism-based; parameters: dose 5 mg/kg, route intravenous
# How it was run: (§1)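 Female Sprague-Dawley rats were dosed by the iv or oral route. Parameters are reported as means of individual-animal pharmacokinetic values.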
# [2] = Volume of distribution at steady state in Sprague-Dawley rat at 5 mg/kg, iv; type: ADME, organism-based; parameters: dose 5 mg/kg, route intravenous; conditions: in vivo, read-out: Vss
# How it was run: as §1
# [3] = Half life in Sprague-Dawley rat at 5 mg/kg, iv; type: ADME, organism-based; parameters: dose 5 mg/kg, route intravenous; conditions: in vivo
# How it was run: as §1
# Monocyte = test: Inhibition of LPS-stimulated TNFalpha production in monocytes; type: functional, Homo sapiens
# Rattus norvegicus [4] = test: AUC (0 to infinity) in Sprague-Dawley rat at 25 mg/kg, po; type: ADME, organism-based, Plasma; parameters: dose 25 mg/kg, route oral; conditions: in vivo
# How it was run: as §1
# [5] = biological target: MAP kinase-activated protein kinase 2 (Homo sapiens, UniProt P49137); test: Inhibition of MK2
# MAP kinase-activated protein kinase 2, sequence (P49137 whole entry): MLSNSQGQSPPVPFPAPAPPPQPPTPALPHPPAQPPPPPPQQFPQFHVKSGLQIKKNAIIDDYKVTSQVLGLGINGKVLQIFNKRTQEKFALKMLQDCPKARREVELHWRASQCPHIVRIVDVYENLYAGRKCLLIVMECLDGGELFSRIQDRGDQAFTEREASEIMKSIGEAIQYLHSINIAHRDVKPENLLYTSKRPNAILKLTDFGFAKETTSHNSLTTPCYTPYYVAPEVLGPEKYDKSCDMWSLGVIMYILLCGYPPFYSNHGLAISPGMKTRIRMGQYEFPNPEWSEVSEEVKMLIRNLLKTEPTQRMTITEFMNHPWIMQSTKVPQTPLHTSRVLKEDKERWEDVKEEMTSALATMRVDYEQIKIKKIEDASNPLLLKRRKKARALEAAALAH
# Blood = test: Inhibition of LPS-stimulated TNFalpha production in human blood; type: functional
# [6] = Half life in Sprague-Dawley rat at 25 mg/kg, po; type: ADME, organism-based; parameters: dose 25 mg/kg, route oral; conditions: in vivo
# How it was run: as §1
# [7] = biological target: Proto-oncogene tyrosine-protein kinase Src (Homo sapiens, UniProt P12931); test: Inhibition of Src
# Proto-oncogene tyrosine-protein kinase Src, sequence (P12931 2-536 limits assumed): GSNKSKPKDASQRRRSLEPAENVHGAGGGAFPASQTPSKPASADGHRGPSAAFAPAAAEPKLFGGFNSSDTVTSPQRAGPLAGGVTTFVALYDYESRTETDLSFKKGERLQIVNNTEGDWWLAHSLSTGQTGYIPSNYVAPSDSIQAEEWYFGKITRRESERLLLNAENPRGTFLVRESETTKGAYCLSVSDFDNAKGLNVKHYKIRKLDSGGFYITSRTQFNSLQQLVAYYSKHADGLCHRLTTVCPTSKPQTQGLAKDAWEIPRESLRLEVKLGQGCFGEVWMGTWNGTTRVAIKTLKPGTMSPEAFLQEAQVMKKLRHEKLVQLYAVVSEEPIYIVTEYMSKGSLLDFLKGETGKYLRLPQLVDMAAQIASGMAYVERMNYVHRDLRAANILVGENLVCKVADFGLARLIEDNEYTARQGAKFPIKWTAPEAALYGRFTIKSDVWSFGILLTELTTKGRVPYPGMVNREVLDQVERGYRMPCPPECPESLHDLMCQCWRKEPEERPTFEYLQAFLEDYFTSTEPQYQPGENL
# [8] = biological target: Ribosomal protein S6 kinase beta-1 (Homo sapiens, UniProt P23443); test: Inhibition of S6K
# Ribosomal protein S6 kinase beta-1, sequence (P23443 whole entry): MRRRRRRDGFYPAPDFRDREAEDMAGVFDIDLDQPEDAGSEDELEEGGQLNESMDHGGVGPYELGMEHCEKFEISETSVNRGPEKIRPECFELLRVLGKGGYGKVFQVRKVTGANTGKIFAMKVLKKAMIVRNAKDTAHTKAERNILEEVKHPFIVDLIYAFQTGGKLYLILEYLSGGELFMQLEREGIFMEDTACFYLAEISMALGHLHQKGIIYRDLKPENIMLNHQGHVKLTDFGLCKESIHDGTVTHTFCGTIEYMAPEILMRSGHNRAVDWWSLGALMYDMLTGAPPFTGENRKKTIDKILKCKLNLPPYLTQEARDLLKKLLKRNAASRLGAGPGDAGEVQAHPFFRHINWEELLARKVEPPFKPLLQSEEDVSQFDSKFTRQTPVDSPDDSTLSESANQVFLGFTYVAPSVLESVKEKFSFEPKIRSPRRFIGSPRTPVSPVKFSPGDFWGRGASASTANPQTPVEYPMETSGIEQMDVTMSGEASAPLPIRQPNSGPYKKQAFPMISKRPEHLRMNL
# [9] = Bioavailability in Sprague-Dawley rat at 25 mg/kg, po; type: ADME, organism-based; conditions: in vivo
# How it was run: as §1
# [10] = biological target: Protein kinase C alpha type (Homo sapiens, UniProt P17252); test: Inhibition of PKCalpha
# [11] = Permeability at pH 7.4 by PAMPA method; type: ADME; conditions: read-out: permeability
# How it was run: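 Passive permeability was measured by high-resolution PAMPA at pH 7.4.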
# [12] = biological target: Epidermal growth factor receptor (Homo sapiens, UniProt P00533)
# Epidermal growth factor receptor, sequence (P00533 whole entry): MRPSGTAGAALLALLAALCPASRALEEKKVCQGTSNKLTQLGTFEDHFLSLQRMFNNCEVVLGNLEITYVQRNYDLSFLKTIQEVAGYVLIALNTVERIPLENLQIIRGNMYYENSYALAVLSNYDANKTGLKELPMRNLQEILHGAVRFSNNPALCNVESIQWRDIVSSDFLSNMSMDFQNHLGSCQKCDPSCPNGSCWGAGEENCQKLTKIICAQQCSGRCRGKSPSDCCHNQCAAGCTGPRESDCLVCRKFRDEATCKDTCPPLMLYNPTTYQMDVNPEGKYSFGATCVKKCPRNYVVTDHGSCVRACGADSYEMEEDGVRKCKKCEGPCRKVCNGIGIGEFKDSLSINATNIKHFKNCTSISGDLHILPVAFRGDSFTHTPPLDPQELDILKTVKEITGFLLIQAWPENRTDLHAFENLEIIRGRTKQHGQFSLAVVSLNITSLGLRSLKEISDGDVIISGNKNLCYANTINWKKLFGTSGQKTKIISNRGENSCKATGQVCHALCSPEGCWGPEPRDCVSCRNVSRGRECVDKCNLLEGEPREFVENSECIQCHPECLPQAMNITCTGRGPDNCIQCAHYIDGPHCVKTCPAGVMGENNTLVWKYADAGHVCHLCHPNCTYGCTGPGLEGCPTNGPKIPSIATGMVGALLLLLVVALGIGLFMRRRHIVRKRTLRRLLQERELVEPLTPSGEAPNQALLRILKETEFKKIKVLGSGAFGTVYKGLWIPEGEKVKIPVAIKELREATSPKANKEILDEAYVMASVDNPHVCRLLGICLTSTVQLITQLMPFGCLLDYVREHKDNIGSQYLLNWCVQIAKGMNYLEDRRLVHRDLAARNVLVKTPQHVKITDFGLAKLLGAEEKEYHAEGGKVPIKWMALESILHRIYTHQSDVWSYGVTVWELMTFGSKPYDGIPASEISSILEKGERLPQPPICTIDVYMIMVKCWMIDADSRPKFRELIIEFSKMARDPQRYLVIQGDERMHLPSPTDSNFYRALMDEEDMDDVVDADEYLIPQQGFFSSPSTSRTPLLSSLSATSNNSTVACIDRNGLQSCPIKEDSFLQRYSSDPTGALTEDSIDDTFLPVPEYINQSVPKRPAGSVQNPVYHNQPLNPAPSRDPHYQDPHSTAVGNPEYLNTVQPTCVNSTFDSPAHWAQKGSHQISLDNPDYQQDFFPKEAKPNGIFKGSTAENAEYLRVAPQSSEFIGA
# CaM kinase II = CaM kinase II (Homo sapiens, UniProt Q13557+Q13555+Q13554+Q9UQM7)
# [13] = biological target: cAMP-dependent protein kinase (PKA) (Homo sapiens, UniProt P22694+P17612+P22612); test: Inhibition of PKA; type: protein assay
# Cytochrome P450 3A4 = Cytochrome P450 3A4 (Homo sapiens, UniProt P08684)
# Cytochrome P450 3A4, sequence (P08684 whole entry): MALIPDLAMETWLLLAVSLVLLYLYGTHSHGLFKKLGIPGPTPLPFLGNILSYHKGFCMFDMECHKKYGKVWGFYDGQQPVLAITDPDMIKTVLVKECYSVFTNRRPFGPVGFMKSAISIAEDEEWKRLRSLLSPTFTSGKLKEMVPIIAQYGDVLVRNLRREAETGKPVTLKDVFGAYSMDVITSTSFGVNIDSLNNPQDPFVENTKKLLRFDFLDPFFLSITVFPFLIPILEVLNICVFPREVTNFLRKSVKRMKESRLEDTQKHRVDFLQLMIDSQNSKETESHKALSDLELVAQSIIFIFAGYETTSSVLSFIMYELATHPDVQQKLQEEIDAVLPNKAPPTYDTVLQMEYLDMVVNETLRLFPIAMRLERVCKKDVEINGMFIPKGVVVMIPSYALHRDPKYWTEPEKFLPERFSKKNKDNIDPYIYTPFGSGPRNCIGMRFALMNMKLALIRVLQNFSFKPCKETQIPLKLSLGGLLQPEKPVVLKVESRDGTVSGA
# [14] = biological target: Mitogen-activated protein kinase 14 (Homo sapiens, UniProt Q16539); test: Inhibition of p38alpha
# Mitogen-activated protein kinase 14, sequence (Q16539 whole entry): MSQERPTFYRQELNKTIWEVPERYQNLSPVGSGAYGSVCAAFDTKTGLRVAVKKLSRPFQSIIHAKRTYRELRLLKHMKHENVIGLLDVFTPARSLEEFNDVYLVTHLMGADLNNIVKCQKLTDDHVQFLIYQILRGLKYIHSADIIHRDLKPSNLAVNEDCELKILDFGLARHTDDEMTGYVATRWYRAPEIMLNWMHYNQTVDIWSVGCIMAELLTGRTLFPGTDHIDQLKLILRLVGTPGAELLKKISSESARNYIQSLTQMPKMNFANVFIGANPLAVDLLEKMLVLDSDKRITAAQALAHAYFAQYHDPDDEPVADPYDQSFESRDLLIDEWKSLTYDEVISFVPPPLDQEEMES
# CYP3A4 = CYP3A4 (Homo sapiens, UniProt P08684); test: Inhibition of CYP3A4 at 3 uM; type: ADME
# CYP3A4, sequence (P08684 whole entry): as the sequence (P08684 whole entry) above
# [15] = biological target: Mitogen-activated protein kinase 8 (Homo sapiens, UniProt P45983); test: Inhibition of Jnk1
# [16] = biological target: Mitogen-activated protein kinase kinase kinase 8 (Homo sapiens, UniProt P41279); test: Inhibition of Tpl2 by ELISA
# Mitogen-activated protein kinase kinase kinase 8, sequence (P41279 whole entry): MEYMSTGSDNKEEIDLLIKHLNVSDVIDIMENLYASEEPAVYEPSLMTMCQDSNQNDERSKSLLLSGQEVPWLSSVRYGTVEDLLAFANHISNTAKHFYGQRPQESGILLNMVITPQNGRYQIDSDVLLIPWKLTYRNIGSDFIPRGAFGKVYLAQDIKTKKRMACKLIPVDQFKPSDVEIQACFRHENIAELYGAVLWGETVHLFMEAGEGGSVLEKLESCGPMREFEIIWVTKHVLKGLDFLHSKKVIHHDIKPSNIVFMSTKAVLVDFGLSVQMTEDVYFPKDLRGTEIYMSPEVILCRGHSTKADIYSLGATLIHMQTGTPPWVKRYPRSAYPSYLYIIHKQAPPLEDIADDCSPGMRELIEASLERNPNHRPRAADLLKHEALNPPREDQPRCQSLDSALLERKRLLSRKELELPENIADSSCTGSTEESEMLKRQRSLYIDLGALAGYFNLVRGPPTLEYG
# [17] = Metabolic stability in mouse liver microsomes; type: ADME, Microsome
# How it was run: (§2)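 Compound was incubated with liver microsomes from the stated species. Stability is expressed as parent half-life (t1/2, min). Metabolites were also profiled.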
# [18] = Metabolic stability in human liver microsomes; type: ADME, Microsome
# How it was run: as §2
# [19] = Metabolic stability in rat liver microsomes; type: ADME, Microsome
# How it was run: as §2
# [20] = biological target: Tyrosine-protein kinase BTK (Homo sapiens, UniProt Q06187); test: Inhibition of BTK
# [21] = Plasma concentration in LPS challenged Sprague-Dawley rat at 50 mg/kg, po after 1 hr; type: ADME, organism-based; parameters: dose 50 mg/kg, route oral
# [22] = biological target: Glycogen synthase kinase-3 beta (Homo sapiens, UniProt P49841); test: Inhibition of GSKbeta
# [23] = biological target: Tyrosine-protein kinase Lck (Homo sapiens, UniProt P06239); test: Inhibition of LCK
# [24] = biological target: Protein kinase C theta type (Homo sapiens, UniProt Q04759); test: Inhibition of PKCtheta
# [25] = biological target: Tyrosine-protein kinase Lyn (Homo sapiens, UniProt P07948); test: Inhibition of LYN
# [26] = Plasma concentration in LPS challenged Sprague-Dawley rat at 50 mg/kg, po after 150 mins; type: ADME, organism-based; parameters: dose 50 mg/kg, route oral
# Rattus norvegicus [27] = test: Inhibition of TNFalpha production in Sprague-Dawley rat at 50 mg/kg, po administered 1 hr prior to LPS challenge after 1.5 hrs; type: functional
solubility (physchem) [µg/mL],IC50 [5] [µM],IC50 [7] [µM],IC50 [8] [µM],IC50 [10] [µM],IC50 [13] [µM],IC50 [14] [µM],IC50 [16] [nM],SMILES,Inhibitory concentration (Monocyte) [nM],Activity (Blood) [µM],further results
< 10,40.1,> 40,> 40,> 40,> 40,> 40,–,N#Cc1cnc2c(Cl)cc(NCc3cccc[n+]3[O-])cc2c1Nc1ccc(F)c(Cl)c1,1500,11.4,clearance [1]: 38 mL/min/kg; Vd [2]: 1.6 L/kg; half-life [3]: 48 min; AUC/dose (Rattus norvegicus [4]): < 10 ng·kg·h/mg/mL; half-life [6]: 252 min; bioavailability [9]: < 1%; Papp [11]: < 5 ×10⁻⁶ cm/s; IC50 [12]: 2.9 µM; IC50 (CaM kinase II): > 40 µM; IC50 (Cytochrome P450 3A4): 18 µM
–,–,–,–,–,–,–,–,Cn1cncc1CNc1cc(Cl)c2ncc(C#N)c(Nc3ccc(F)c(Cl)c3)c2c1,–,>20,–
–,> 40,> 40,> 40,> 40,> 40,> 40,–,CN(C)CCCn1cc(CNc2cc(Br)c3ncc(C#N)c(Nc4ccc(F)c(Cl)c4)c3c2)nn1,221,3.08,AUC/dose (Rattus norvegicus [4]): < 10 ng·kg·h/mg/mL; inhibition at 3 µM (CYP3A4): 66%; half-life [6]: 156 min; IC50 [15]: > 40 µM
–,–,–,–,–,–,–,350,N#Cc1cnc2c(Cl)cc(NCc3cccc(N4CCOCC4)n3)cc2c1Nc1ccc(F)c(Cl)c1,–,–,–
–,–,–,–,–,–,–,–,N#Cc1cnc2ccc(NCc3c[nH]cn3)cc2c1Nc1ccc(F)c(Cl)c1,600,3.3,–
< 10,62.7,> 40,18.8,> 40,76.1,> 40,–,CCCc1[nH]cnc1CNc1cc(Cl)c2ncc(C#N)c(Nc3ccc(F)c(Cl)c3)c2c1,220,5.6,clearance [1]: > 100 mL/min/kg; Vd [2]: 12.2 L/kg; half-life [3]: 72 min; Papp [11]: < 5 ×10⁻⁶ cm/s; IC50 (CaM kinase II): > 40 µM; IC50 (Cytochrome P450 3A4): 16 µM
–,–,–,–,–,–,–,200,N#Cc1cnc2c(Cl)cc(NCC(=O)O)cc2c1Nc1ccc(F)c(Cl)c1,>5000,>20,–
–,–,–,–,–,–,–,–,CCc1[nH]cnc1CNc1cc(Cl)c2ncc(C#N)c(Nc3ccc(F)c(Cl)c3)c2c1,–,7.5,–
< 10,40.2,19.9,> 100,23.4,40.1,11.2,20,N#Cc1cnc2c(Cl)cc(NCc3cnc[nH]3)cc2c1Nc1ccc(F)c(Cl)c1,350,4.9,clearance [1]: 19 mL/min/kg; Vd [2]: 2.4 L/kg; half-life [3]: 264 min; AUC/dose (Rattus norvegicus [4]): 24 ng·kg·h/mg/mL; half-life [17]: 23 min; half-life [18]: 31 min; half-life [19]: 35 min; half-life [6]: 486 min; bioavailability [9]: 2%; Papp [11]: < 5 ×10⁻⁶ cm/s; IC50 (CaM kinase II): > 40 µM
–,–,–,–,–,–,–,–,Cn1nccc1CNc1cc(Br)c2ncc(C#N)c(Nc3ccc(F)c(Cl)c3)c2c1,665,>20,–
–,–,–,–,–,–,–,160,N#Cc1cnc2c(C(F)(F)F)cc(NCc3c[nH]cn3)cc2c1Nc1ccc(F)c(Cl)c1,600,>10,IC50 [12]: > 20 µM
–,–,–,–,–,–,–,2,N#Cc1cnc2c(Cl)cc(NCc3nn[nH]n3)cc2c1Nc1ccc(F)c(Cl)c1,>5000,>20,–
< 10,87.1,> 40,83.1,> 40,> 100,> 40,–,Cn1cnc(CNc2cc(Br)c3ncc(C#N)c(Nc4ccc(F)c(Cl)c4)c3c2)c1,670,6.3,clearance [1]: 50 mL/min/kg; IC50 [20]: > 10 µM; Vd [2]: 14.1 L/kg; half-life [3]: 300 min; concentration at 1 h [21]: 1100 nM; AUC/dose (Rattus norvegicus [4]): 142 ng·kg·h/mg/mL; IC50 [22]: > 10 µM; half-life [6]: 240 min; bioavailability [9]: 42%; IC50 [23]: 4.5 µM; Papp [11]: < 5 ×10⁻⁶ cm/s; IC50 [24]: > 50 µM; IC50 [25]: > 30 µM; IC50 [15]: 31 µM; concentration at 2.5 h [26]: 550 nM; inhibition in vivo at 50 mg/kg (Rattus norvegicus [27]): 50%; IC50 (Cytochrome P450 3A4): 15 µM
–,–,–,–,–,–,–,–,N#Cc1cnc2c(Cl)cc(NCCc3c[nH]cn3)cc2c1Nc1ccc(F)c(Cl)c1,–,>20,–
–,> 40,20,> 40,> 40,10.3,> 40,20,N#Cc1cnc2c(F)cc(NCc3c[nH]cn3)cc2c1Nc1ccc(F)c(Cl)c1,510,>10,inhibition at 3 µM (CYP3A4): 96%
2,–,–,–,–,–,–,10,N#Cc1cnc2c(Br)cc(NCc3c[nH]cn3)cc2c1Nc1ccc(F)c(Cl)c1,370,>10,IC50 [12]: 3.3 µM
